Results as given in ChEMBL document CHEMBL3351523 (Bioorg Med Chem, 2014).

Key:
[1] = system: Bovine viral diarrhea virus 1; assay: Antiviral activity against Bovine viral diarrhea virus infected in MDBK cells assessed as inhibition of virus-induced cytopathogenicity after 3 to 4 days by MTT assay; assay type: functional, organism-based; settings: Bovine viral diarrhea virus isolates and strains
[2] = system: Vesicular stomatitis virus; assay: Antiviral activity against Vesicular stomatitis virus infected in african green monkey Vero 76 cells assessed as reduction in plaque number after 2 days by plaque reduction assay; assay type: functional, organism-based; settings: 48 h
[3] = Cytotoxicity against mock-infected african green monkey Vero 76 cells after 48 to 96 hrs by MTT assay; assay type: cell-based; settings: chlorocebus sabaeus, mock-infected Vero 76 cells
Reovirus sp. = assay: Antiviral activity against Reovirus type-1 infected in BHK21 cells assessed as inhibition of virus-induced cytopathogenicity after 3 to 4 days by MTT assay; assay type: functional, organism-based; settings: BHK-21
[4] = system: Respiratory syncytial virus; assay: Antiviral activity against Respiratory syncytial virus infected in african green monkey Vero 76 cells assessed as reduction in plaque number after 5 days by plaque reduction assay; assay type: functional, organism-based; settings: human respiratory syncytial virus, 120 h
[5] = Cytotoxicity against mock-infected MDBK cells after 48 to 96 hrs by MTT assay; assay type: cell-based, Bos taurus; settings: cattle
In short: (§1)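 Mock-infected MDBK (6 × 10^5 cells/mL; MEM-E, 10% horse serum, 1 mM pyruvate) or BHK (1 × 10^6 cells/mL; MEM-E, 10% FBS) cells were incubated at 37 °C, 5% CO2 with serial dilutions from 100 µM, 1:5. Viability by MTT after 48–96 h. CC50 from linear regression against untreated controls.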

Vaccinia virus = assay: Antiviral activity against Vaccinia Virus infected in african green monkey Vero 76 cells assessed as reduction in plaque number after 3 days by plaque reduction assay; assay type: functional, organism-based; settings: Orthopoxvirus vaccinia, 72 h
[6] = Cytotoxicity against mock-infected human MT4 cells after 96 hrs by MTT assay; assay type: cell-based
In short: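 Exponentially growing MT-4 cells were seeded at 1 × 10^5 cells/mL in RPMI-1640 with 10% FBS and held at 37 °C, 5% CO2 with serial compound dilutions. Viability was read by MTT after 96 h. CC50 from linear regression against untreated controls.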

[7] = Selectivity index, ratio of CC50 for african green monkey Vero 76 cells to EC50 for Respiratory syncytial virus; assay type: toxicity, cell-based; settings: read-out: Ratio CC50/EC50
In short: (§2)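 Mock-infected Vero-76 cells were tested in parallel on the same 24-well plates as the plaque assays (seeding 4 × 10^5 cells/mL, D-MEM with FBS), with serial compound dilutions at 37 °C, 5% CO2. Viability was read after 48–96 h by crystal violet staining. CC50 by linear regression; selectivity index = Vero-76 CC50/EC50 for CVB-5 or RSV.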

Yellow fever virus = assay: Antiviral activity against Yellow fever virus infected in BHK21 cells assessed as inhibition of virus-induced cytopathogenicity after 3 to 4 days by MTT assay; assay type: functional, organism-based; settings: BHK-21
Poliovirus 1 = assay: Antiviral activity against Poliovirus type 1 Sabin strain infected in african green monkey Vero 76 cells assessed as reduction in plaque number after 2 days by plaque reduction assay; assay type: functional, organism-based; settings: Enterovirus C, 48 h
Human alphaherpesvirus 1 = assay: Antiviral activity against HSV1 infected in african green monkey Vero 76 cells assessed as reduction in plaque number after 3 days by plaque reduction assay; assay type: functional, organism-based; settings: Human alphaherpesvirus 1, Vero, 72 h
[8] = Cytotoxicity against mock-infected BHK21 cells after 48 to 96 hrs by MTT assay; assay type: functional; settings: Mesocricetus auratus, BHK-21; in short: as §1
Coxsackievirus B5 = assay: Antiviral activity against Coxsackievirus B5 infected in african green monkey Vero 76 cells assessed as reduction in plaque number after 3 days by plaque reduction assay; assay type: functional, organism-based; settings: Enterovirus B, 72 h
[9] = Selectivity index, ratio of CC50 for african green monkey Vero 76 cells to EC50 for Coxsackievirus B5; assay type: toxicity, cell-based; settings: read-out: Ratio CC50/EC50; in short: as §2
[10] = system: Human immunodeficiency virus 1; assay: Antiviral activity against HIV1 infected in human MT4 cells assessed as inhibition of virus-induced cytopathogenicity after 4 days by MTT assay; assay type: functional, organism-based; settings: Human immunodeficiency virus 1, MT4, 96 h
In short: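 MT-4 cells (1 × 10^4/well in RPMI) were infected acutely with HIV-1 IIIB, 100 CCID50 (m.o.i. 0.01), with serial dilutions from 100 µM, 1:5. After 4 days at 37 °C, protection from virus-induced cytopathogenicity was read by MTT. EC50 came from linear regression against untreated controls.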

Structure (SMILES) | EC50 [1] [µM] | EC50 [2] [µM] | CC50 [3] [µM] | EC50 (Reovirus sp.) [µM] | EC50 [4] [µM] | CC50 [5] [µM] | EC50 (Vaccinia virus) [µM] | CC50 at 96 h [6] [µM] | selectivity ratio [7] | EC50 (Yellow fever virus) [µM] | EC50 (Poliovirus 1) [µM] | EC50 (Human alphaherpesvirus 1) [µM] | CC50 [8] [µM] | EC50 (Coxsackievirus B5) [µM] | selectivity ratio [9] | EC50 [10] [µM]
CCC/C=C(\CC)c1nc2ccccc2[nH]1 | > 100 | > 100 | ≥ 100 | > 100 | 22 | > 100 | > 100 | 61 | > 4.54 | > 100 | > 100 | > 100 | 67 | 90 | > 1.11 | > 100
Clc1ccc(Cc2nc3cc(Cl)c(Cl)cc3n2C[C@@H]2CCCN3CCCC[C@H]23)cc1Cl | > 100 | > 100 | > 100 | > 100 | 12 | 46 | > 100 | 9 | > 8.33 | > 100 | > 100 | > 100 | 52 | 9 | > 11.1 | > 100
FC(F)(F)c1ccc2c(c1)nc(Cc1ccc(Br)cc1)n2C[C@@H]1CCCN2CCCC[C@H]12 | > 100 | > 100 | > 100 | > 100 | 25 | 40 | > 100 | 13 | > 4 | > 100 | > 100 | > 100 | 20 | > 100 | > 1 | > 100
Clc1ccc2nc(-c3ccccc3)n([C@H]3CCCN4CCCC[C@H]34)c2c1 | 80 | > 100 | 90 | > 100 | 45 | 86 | > 100 | 56 | 2 | > 100 | > 100 | > 100 | 48 | 14 | 6.43 | > 100
Clc1cc2nc(Cc3ccc(Br)cc3)n(C[C@@H]3CCCN4CCCC[C@H]34)c2cc1Cl | > 100 | > 100 | > 100 | > 100 | 9 | 58 | > 100 | 12 | > 11.1 | > 100 | > 100 | > 100 | 70 | 50 | > 2 | > 100
CCCCn1c(Cc2ccc(Cl)c(Cl)c2)nc2cc(C(F)(F)F)ccc21 | > 100 | > 100 | > 100 | > 100 | 9 | 11 | 31 | > 100 | > 11.1 | > 100 | > 100 | > 100 | 21 | 12 | > 8.33 | > 100
